Our source for the IC50 values is ChEMBL document CHEMBL1131252, “Rational design and combinatorial evaluation of enzyme inhibitor scaffolds: identification of novel inhibitors of matrix metalloproteinases” (J Med Chem, 1998).

The target in assay [1] is T1, Interstitial collagenase (Homo sapiens, UniProt P03956).
T1 sequence (P03956 whole entry): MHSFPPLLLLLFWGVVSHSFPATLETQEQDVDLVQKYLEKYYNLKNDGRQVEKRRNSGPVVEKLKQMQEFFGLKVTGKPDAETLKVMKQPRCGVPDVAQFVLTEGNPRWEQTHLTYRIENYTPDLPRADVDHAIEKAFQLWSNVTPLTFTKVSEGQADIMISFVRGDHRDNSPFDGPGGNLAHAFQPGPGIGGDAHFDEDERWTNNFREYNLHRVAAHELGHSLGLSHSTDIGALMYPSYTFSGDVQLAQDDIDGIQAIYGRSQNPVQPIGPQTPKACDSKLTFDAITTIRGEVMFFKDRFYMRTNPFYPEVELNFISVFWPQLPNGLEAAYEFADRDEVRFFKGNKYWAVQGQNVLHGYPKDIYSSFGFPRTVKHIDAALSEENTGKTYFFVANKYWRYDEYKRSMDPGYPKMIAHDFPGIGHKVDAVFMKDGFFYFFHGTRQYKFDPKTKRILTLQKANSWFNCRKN
Description: Inhibition of Matrix Metalloprotease-1. The essentials: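 Recombinant C-terminally truncated human collagenase-1 at 10 nM final, in 20 mM Hepes, 5 mM CaCl₂, 0.02% Brij35, 0.5 mM cysteine at room temperature. Inhibitor was added in degassed methanol (2% final), then 3 min later 10 μM Mca-Pro-Leu-Gly-Leu-Dpa-Ala-Arg-NH₂. Fluorescence (ex 330/em 430 nm) was read each minute for 30 min; IC50 was fitted as v_i = v_0/(1+[I]/IC50).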

Assay [2] deals with T2, Matrix metalloproteinase-9 (Homo sapiens, UniProt P14780). As to the kind of experiment: Inhibition of Matrix Metalloprotease-9. The method, boiled down:
(§1)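 Gelatinase-B, a recombinant C-terminally truncated form expressed in Pichia pastoris, used at 2 nM final. Buffer was 20 mM Hepes, 5 mM CaCl₂, 0.02% Brij35, 0.5 mM cysteine, at room temperature. Inhibitor in degassed methanol (2% final) was added 3 min before 10 μM Mca-Pro-Leu-Gly-Leu-Dpa-Ala-Arg-NH₂. Fluorescence at 330/430 nm was logged per minute for 30 min; IC50 was fitted to v_i = v_0/(1+[I]/IC50).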

For assay [3], the target named is T3, Stromelysin-1 (Homo sapiens, UniProt P08254). Description: Inhibition of Matrix Metalloprotease-3. The method, boiled down:
(§2)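 Stromelysin-1, recombinant human C-terminally truncated form, used at 10 nM final. Conditions: room temperature; Hepes 20 mM, CaCl₂ 5 mM, Brij35 0.02%, cysteine 0.5 mM; inhibitor in degassed methanol (2% final) preincubated 3 min. Reaction started with quenched-fluorescence substrate Mca-PLGL-Dpa-AR-NH₂ (10 μM final), read at ex 330/em 430 nm every minute for 30 min. IC50 came from rate fit v_i = v_0/(1+[I]/IC50).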

The target in assay [4] is T3, Stromelysin-1. As to the kind of experiment: Inhibition of stromelysin (Matrix metalloprotease-3). The method, boiled down: as §2
The target in assay [5] is T1, Interstitial collagenase. As to the kind of experiment: Inhibition of collagenase-1 (Matrix metalloprotease-1).
The target in the next assay is T4, Matrilysin (Homo sapiens, UniProt P09237).
T4 sequence (P09237 whole entry): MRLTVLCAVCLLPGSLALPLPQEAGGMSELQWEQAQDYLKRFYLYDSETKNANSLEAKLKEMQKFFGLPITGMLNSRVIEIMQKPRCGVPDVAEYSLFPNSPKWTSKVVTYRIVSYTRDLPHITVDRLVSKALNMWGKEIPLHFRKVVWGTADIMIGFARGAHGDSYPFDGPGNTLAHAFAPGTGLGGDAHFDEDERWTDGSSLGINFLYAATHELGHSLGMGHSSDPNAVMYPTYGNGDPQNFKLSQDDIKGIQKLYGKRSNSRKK
Description: Inhibition of matrilysin (Matrix metalloprotease-7). The method, boiled down: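 Matrilysin (recombinant C-terminally truncated human) at 0.5 nM final, room temperature, in buffer of 20 mM Hepes, 5 mM CaCl₂, 0.02% Brij35, 0.5 mM cysteine. Inhibitor was added from degassed methanol (2% final) with 3 min preincubation, then 10 μM quenched-fluorescence Mca-PLGL-Dpa-AR-NH₂ substrate. Fluorescence (ex 330/em 430 nm) was read once a minute for 30 min; IC50 came from v_i = v_0/(1+[I]/IC50).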

Assay [6] has as its target T2, Matrix metalloproteinase-9. As to the kind of experiment: Inhibition of gelatinase-B (Matrix metalloprotease-9). The arrangement: species or system Komagataella pastoris. The method, boiled down:
as §1

For assay [7], the target named is T3, Stromelysin-1. As to the kind of experiment: Inhibition of stromelysin-1. The essentials: as §2

SMILES strings stand for the structures. pIC50: −log10 of the molar value.

T3 sequence (P08254 whole entry, the tested form may be a part): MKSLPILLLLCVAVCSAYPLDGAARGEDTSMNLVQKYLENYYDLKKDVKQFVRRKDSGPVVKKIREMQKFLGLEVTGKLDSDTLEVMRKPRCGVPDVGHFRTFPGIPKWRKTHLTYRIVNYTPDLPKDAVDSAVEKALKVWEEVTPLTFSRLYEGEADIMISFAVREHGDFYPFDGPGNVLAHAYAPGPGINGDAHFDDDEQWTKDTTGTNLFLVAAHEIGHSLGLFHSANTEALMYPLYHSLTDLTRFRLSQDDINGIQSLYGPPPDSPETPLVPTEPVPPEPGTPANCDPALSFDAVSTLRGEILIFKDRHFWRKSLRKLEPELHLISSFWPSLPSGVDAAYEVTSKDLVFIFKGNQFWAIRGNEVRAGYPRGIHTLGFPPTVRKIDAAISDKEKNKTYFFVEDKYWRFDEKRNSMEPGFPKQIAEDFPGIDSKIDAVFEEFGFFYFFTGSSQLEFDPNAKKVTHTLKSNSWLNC
T2 sequence (P14780 whole entry, the tested form may be a part): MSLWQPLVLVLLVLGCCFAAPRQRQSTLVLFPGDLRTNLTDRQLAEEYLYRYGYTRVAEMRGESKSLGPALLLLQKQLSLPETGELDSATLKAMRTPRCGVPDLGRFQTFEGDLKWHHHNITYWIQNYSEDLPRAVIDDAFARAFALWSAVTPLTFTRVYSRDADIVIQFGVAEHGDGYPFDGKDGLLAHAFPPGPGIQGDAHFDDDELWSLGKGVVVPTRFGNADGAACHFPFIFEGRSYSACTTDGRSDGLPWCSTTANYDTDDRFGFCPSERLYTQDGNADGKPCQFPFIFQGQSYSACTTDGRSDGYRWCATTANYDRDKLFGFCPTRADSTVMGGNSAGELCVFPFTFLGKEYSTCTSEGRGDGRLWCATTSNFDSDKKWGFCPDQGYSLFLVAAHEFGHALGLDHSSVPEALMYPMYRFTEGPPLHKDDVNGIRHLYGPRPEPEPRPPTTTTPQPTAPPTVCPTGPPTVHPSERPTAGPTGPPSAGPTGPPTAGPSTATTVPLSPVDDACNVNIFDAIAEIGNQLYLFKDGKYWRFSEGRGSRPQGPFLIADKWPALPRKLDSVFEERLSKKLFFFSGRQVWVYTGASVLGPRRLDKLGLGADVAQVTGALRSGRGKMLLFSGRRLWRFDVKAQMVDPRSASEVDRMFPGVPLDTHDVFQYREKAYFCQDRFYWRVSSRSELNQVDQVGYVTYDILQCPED

For orientation: pIC50 means the IC50 on a negative log10 scale, so that one unit is a factor of ten. For the compound `COc1ccc(CN2C(=O)[C@H](CS)NC(=O)[C@@H]2CC2CCCCC2)cc1`, the pIC50 against Interstitial collagenase [1] was 7.52; in assay [2] it was 7.10; on Stromelysin-1 [3], 5.42.
Take `COc1ccc(CN2C(=O)[C@H](CS)NC(=O)[C@@H]2Cc2ccccc2)cc1`: the pIC50 was 7.19 on Interstitial collagenase [1], 5.63 in assay [2] and 5.39 on Stromelysin-1 [3].
In the same order, the values of `CCCC[C@H]1C(=O)N[C@@H](CS)C(=O)N1CC1CCCCC1` are 6.66, 6.43 and 5.47.
Take `O=C1N[C@@H](CS)C(=O)N(CC2CCCCC2)[C@H]1CC1CCCCC1`: the pIC50 at Stromelysin-1 [4] was 5.64; against Interstitial collagenase [1], 7.33; at Interstitial collagenase [5], 7.33; at Matrilysin, 6.23; in assay [2], 6.92; at Stromelysin-1 [3], 5.54. For the same compound, in assay [6], the pIC50 is 6.95.
In the case of `CCCCCCCCN1C(=O)[C@H](Cc2cccnc2)NC(=O)[C@H]1CS`, the negative logarithm of the IC50 (pIC50) against Interstitial collagenase [5] was 5.00.
The same measure, in the same setting: to `CCCCCCN1C(=O)[C@H](Cc2cccnc2)NC(=O)[C@H]1CS` belongs 5.70.
`CCCCN1C(=O)[C@H](CS)NC(=O)[C@@H]1Cc1ccccc1`: the pIC50 on Interstitial collagenase [1] is 6.50; in assay [2] it was 5.63; against Stromelysin-1 [3] it was 4.72.
In the same order, the values of `O=C1N[C@@H](CS)C(=O)N(Cc2ccc3ccccc3n2)[C@H]1CC1CCCCC1` are 7.46, 7.06 and 5.62.
Consider `O=C1N[C@H](CS)C(=O)N(CC2CCCCC2)[C@H]1CC1CCCCC1`, for which the pIC50 at Stromelysin-1 [4] was under 4.40; on Interstitial collagenase [5], 5.59; against Matrilysin it was under 4.40; in assay [6], 5.15.
In the case of `O=C1N[C@H](CS)C(=O)N(CC2CCCCC2)[C@@H]1CC1CCCCC1`, the pIC50 is under 4.40 against Stromelysin-1 [7], 4.85 on Interstitial collagenase [5], under 4.40 against Matrilysin and under 4.40 in assay [6].
Take `O=C1N[C@@H](CS)C(=O)N(CC2CCCCC2)[C@@H]1CC1CCCCC1`: the values for the pIC50 (against Stromelysin-1 [7]; against Matrilysin; in assay [6]) were under 4.40, 5.32 and 4.92, respectively.
